Laboratory results reported in paper PMC12334608 (Nature Communications, 2025).
Substitutions are numbered along the chain they refer to.

Columns and labels:
Format in all cases: biochemical, C. elegans
[1] = molecular target: T1, ACOX-1.1 (Caenorhabditis elegans, UniProt O62140); experiment: Enzyme-coupled kinetic assay, wild-type ACOX-1.1 as purified
T1 sequence (O62140 1-674): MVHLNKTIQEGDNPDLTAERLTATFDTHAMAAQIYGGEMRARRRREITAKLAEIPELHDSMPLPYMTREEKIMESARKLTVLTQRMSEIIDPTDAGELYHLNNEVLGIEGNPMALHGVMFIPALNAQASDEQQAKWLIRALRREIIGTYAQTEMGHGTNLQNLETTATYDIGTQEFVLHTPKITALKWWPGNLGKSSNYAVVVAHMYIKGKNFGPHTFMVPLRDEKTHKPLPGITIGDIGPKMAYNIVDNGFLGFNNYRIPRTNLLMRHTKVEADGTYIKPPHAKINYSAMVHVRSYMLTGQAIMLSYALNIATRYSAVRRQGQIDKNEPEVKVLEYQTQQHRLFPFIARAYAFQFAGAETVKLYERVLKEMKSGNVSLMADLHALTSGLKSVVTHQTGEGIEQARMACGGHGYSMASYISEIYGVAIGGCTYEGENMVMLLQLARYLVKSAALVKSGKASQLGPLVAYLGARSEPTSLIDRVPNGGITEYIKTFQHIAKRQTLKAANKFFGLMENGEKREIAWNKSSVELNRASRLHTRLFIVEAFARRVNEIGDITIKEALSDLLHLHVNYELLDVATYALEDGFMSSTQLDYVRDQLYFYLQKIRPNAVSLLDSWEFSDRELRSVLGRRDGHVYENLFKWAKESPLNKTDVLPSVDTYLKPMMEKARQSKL

[2] = system: ACOX-1.1(H396G); experiment: Enzyme-coupled kinetic assay, ACOX-1.1; conditions: 10 μM FAD, various ATP
Method in brief: (§1)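 Coupled H2O2 assay on a plate reader using the mutant enzyme (250 nM final). […] Peroxide was coupled through 4-aminoantipyrine (0.82 mM final), phenol (10.6 mM final) and peroxidase, read at 500 nm. Substrate was 25 µM lauroyl-CoA in 50 mM Tris-HCl pH 7.5, 150 mM NaCl, 10 mM MgCl2. Initial rate was taken over a 30 s window at 25–26 °C.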

[3] = system: ACOX-1.1(R536E); experiment: Enzyme-coupled kinetic assay, ACOX-1.1; conditions: 10 μM FAD, various ATP
Method in brief: as §1

[4] = molecular target: T2, ACOX-1.1(N437A) (Caenorhabditis elegans, UniProt O62140, N437A); experiment: Enzyme-coupled kinetic assay, ACOX-1.1
T2 sequence (O62140 1-674 N437A): T1 sequence (O62140 1-674) with N437A

[5] = molecular target: T3, ACOX-1.1(R295Q) (Caenorhabditis elegans, UniProt O62140, R295Q); experiment: Enzyme-coupled kinetic assay, ACOX-1.1
T3 sequence (O62140 1-674 R295Q): T1 sequence (O62140 1-674) with R295Q

Nc1ncnc2c1ncn2[C@@H]1O[C@H](COP(=O)(O)OP(=O)(O)OP(=O)(O)O)[C@@H](O)[C@H]1O [ATP]
EC50 [1]: 249 µM
response of enzyme activity to ATP [2]: do not respond to ATP
response of enzyme activity to ATP [3]: do not respond to ATP
response of enzyme activity to ATP [4]: did not respond to ATP
response of enzyme activity to ATP [5]: do not respond to ATP
